pIC50, pKd: −log10 of the molar value.
target: T1, Interleukin-15 (Homo sapiens, UniProt P40933); experiment: Binding affinity to recombinant human IL-15 assessed as dissociation constant by SPR analysis; settings: not given
Summary of the method: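 IL-15 covalently immobilized on sensor chip; compounds flowed at increasing concentrations and binding monitored by surface plasmon resonance; Kd derived from direct interaction.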

T1 sequence (P40933 whole entry): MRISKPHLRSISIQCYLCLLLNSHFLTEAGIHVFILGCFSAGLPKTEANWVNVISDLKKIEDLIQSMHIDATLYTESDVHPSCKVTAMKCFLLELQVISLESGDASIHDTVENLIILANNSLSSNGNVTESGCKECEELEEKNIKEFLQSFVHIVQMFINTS

Row | Kd | SMILES
1 | Not Active | Cn1c(Cc2n[nH]c(=O)c3ccccc23)nnc1SCCCCCCCC(=O)Nc1ccc(Cl)cc1Cl

same assay, conditions: read-out: Kd

Row | pKd | SMILES
2 | 5.89 | Cn1c(Cc2nn(C)c(=O)c3ccccc23)nnc1SCCCCCCCC(=O)Nc1ccc(Cl)cc1Cl
3 | 5.62 | Cn1nc(Cc2nnc(SCCCCCCCC(=O)Nc3ccc(Cl)cc3Cl)[nH]2)c2ccccc2c1=O
4 | 5.11 | Cn1c(Cc2nn(CCC=O)c(=O)c3ccccc23)nnc1SCCCCCCCC(=O)Nc1ccc(Cl)cc1Cl
5 | 5.23 | Cn1nc(Cc2nnc(SCCCCCCCC(=O)Nc3ccc(Cl)cc3Cl)n2CCC=O)c2ccccc2c1=O
6 | 5.41 | Cn1c(Cc2nn(CCCO)c(=O)c3ccccc23)nnc1SCCCCCCCC(=O)Nc1ccc(Cl)cc1Cl
7 | 5.46 | Cn1c(Cc2nn(C)c(=O)c3ccccc23)nnc1SCCCCCCCC(=O)Nc1ccc(C(=O)c2ccccc2)cc1

target: Interleukin-2 (Homo sapiens, UniProt P60568); experiment: Inhibition of IL2-induced STAT5 phosphorylation in human NK92 cells incubated for 30 mins followed by IL-2 stimulation and measured after 1 hr by alphascreen assay; settings: not given
Sequence (P60568 whole entry): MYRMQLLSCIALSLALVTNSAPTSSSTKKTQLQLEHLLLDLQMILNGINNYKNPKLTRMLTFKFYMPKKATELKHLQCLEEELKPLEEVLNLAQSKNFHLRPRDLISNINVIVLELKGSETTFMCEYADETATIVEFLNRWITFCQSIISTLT

Row | SMILES | pIC50
8 | CN(C)CCCn1nc(Cc2nnc(SCC(=O)Nc3ccc(Cl)cc3Cl)n2C)c2ccccc2c1=O | < 4.52
9 | Cn1nc(Cc2nnc(SCC(=O)Nc3ccc(Cl)cc3Cl)n2CCCO)c2ccccc2c1=O | < 4.52
10 | Cn1c(Cc2nn(CCC(=O)O)c(=O)c3ccccc23)nnc1SCC(=O)Nc1ccc(Cl)cc1Cl | < 4.52
11 | Cn1nc(Cc2nnc(SCC(=O)Nc3ccc(Cl)cc3Cl)n2CCC(=O)O)c2ccccc2c1=O | < 4.52
12 | Cn1nc(Cc2nnc(SCCCCCCCC(=O)Nc3ccc(Cl)cc3Cl)n2CCCO)c2ccccc2c1=O | < 4.52
13 | CN(C)CCCn1nc(Cc2nnc(SCCCCCCCC(=O)Nc3ccc(Cl)cc3Cl)n2C)c2ccccc2c1=O | < 4.52
14 | Cn1c(Cc2nn(CCCO[Si](C)(C)C(C)(C)C)c(=O)c3ccccc23)nnc1SCCCCCCCC(=O)Nc1ccc(Cl)cc1Cl | < 4.52
15 | CCOC(CCn1c(Cc2nn(C)c(=O)c3ccccc23)nnc1SCC(=O)Nc1ccc(Cl)cc1Cl)OCC | < 4.52
16 | Cn1nc(Cc2nnc(SCCCCCCCC(=O)Nc3ccc(Cl)cc3Cl)n2CCCO[Si](C)(C)C(C)(C)C)c2ccccc2c1=O | < 4.52
17 | Cn1c(Cc2nn(CCCO)c(=O)c3ccccc23)nnc1SCC(=O)Nc1ccc(Cl)cc1Cl | < 4.52
18 | Cn1c(Cc2nn(CCC3OCCO3)c(=O)c3ccccc23)nnc1SCC(=O)Nc1ccc(Cl)cc1Cl | < 4.52
19 | CN(C)CCCn1c(Cc2nn(C)c(=O)c3ccccc23)nnc1SCCCCCCCC(=O)Nc1ccc(Cl)cc1Cl | < 4.52

Continued, values first:

Row | pIC50 | SMILES
20 | 5.11 | Cn1c(Cc2nn(C)c(=O)c3ccccc23)nnc1SCC(=O)Nc1ccc(Cl)cc1Cl
21 | 6.46 | Cn1c(Cc2nn(C)c(=O)c3ccccc23)nnc1SCCCCCCCC(=O)Nc1ccc(Cl)cc1Cl
22 | 6.35 | Cn1nc(Cc2nnc(SCCCCCCCC(=O)Nc3ccc(Cl)cc3Cl)[nH]2)c2ccccc2c1=O
23 | 4.66 | Cn1c(Cc2nn(CCC=O)c(=O)c3ccccc23)nnc1SCCCCCCCC(=O)Nc1ccc(Cl)cc1Cl
24 | < 4.52 | Cn1c(Cc2nn(CCC=O)c(=O)c3ccccc23)nnc1SCC(=O)Nc1ccc(Cl)cc1Cl
25 | 6.02 | Cn1nc(Cc2nnc(SCCCCCCCC(=O)Nc3ccc(Cl)cc3Cl)n2CCC=O)c2ccccc2c1=O
26 | < 4.52 | Cn1c(Cc2nn(CCCO)c(=O)c3ccccc23)nnc1SCCCCCCCC(=O)Nc1ccc(Cl)cc1Cl
27 | 7.10 | Cn1c(Cc2nn(C)c(=O)c3ccccc23)nnc1SCCCCCCCC(=O)Nc1ccc(C(=O)c2ccccc2)cc1
28 | < 4.52 | Cn1c(Cc2n[nH]c(=O)c3ccccc23)nnc1SCCCCCCCC(=O)Nc1ccc(Cl)cc1Cl
29 | 5.07 | Cn1nc(Cc2nnc(SCC(=O)Nc3ccc(Cl)cc3Cl)n2CCC=O)c2ccccc2c1=O
30 | 4.84 | Cn1nc(Cc2nnc(SCCCCCCCC(=O)Nc3ccc(Cl)cc3Cl)n2CCC(=O)O)c2ccccc2c1=O

target: T1, Interleukin-15; experiment: Inhibition of IL-15-induced STAT5 phosphorylation in human NK92 cells incubated for 30 mins followed by IL-15 stimulation and measured after 1 hr by alphascreen assay; settings: not given

Row | SMILES | pIC50
31 | CN(C)CCCn1nc(Cc2nnc(SCC(=O)Nc3ccc(Cl)cc3Cl)n2C)c2ccccc2c1=O | < 4.52
32 | Cn1nc(Cc2nnc(SCC(=O)Nc3ccc(Cl)cc3Cl)n2CCCO)c2ccccc2c1=O | < 4.52
33 | Cn1c(Cc2nn(CCC(=O)O)c(=O)c3ccccc23)nnc1SCC(=O)Nc1ccc(Cl)cc1Cl | < 4.52
34 | Cn1nc(Cc2nnc(SCC(=O)Nc3ccc(Cl)cc3Cl)n2CCC(=O)O)c2ccccc2c1=O | < 4.52
35 | Cn1nc(Cc2nnc(SCCCCCCCC(=O)Nc3ccc(Cl)cc3Cl)n2CCCO)c2ccccc2c1=O | < 4.52
36 | CN(C)CCCn1nc(Cc2nnc(SCCCCCCCC(=O)Nc3ccc(Cl)cc3Cl)n2C)c2ccccc2c1=O | < 4.52
37 | Cn1c(Cc2nn(CCCO[Si](C)(C)C(C)(C)C)c(=O)c3ccccc23)nnc1SCCCCCCCC(=O)Nc1ccc(Cl)cc1Cl | < 4.52
38 | CCOC(CCn1c(Cc2nn(C)c(=O)c3ccccc23)nnc1SCC(=O)Nc1ccc(Cl)cc1Cl)OCC | < 4.52
39 | Cn1nc(Cc2nnc(SCCCCCCCC(=O)Nc3ccc(Cl)cc3Cl)n2CCCO[Si](C)(C)C(C)(C)C)c2ccccc2c1=O | < 4.52
40 | Cn1c(Cc2nn(CCC(=O)O)c(=O)c3ccccc23)nnc1SCCCCCCCC(=O)Nc1ccc(Cl)cc1Cl | < 4.52
41 | CN(C)CCCn1c(Cc2nn(C)c(=O)c3ccccc23)nnc1SCCCCCCCC(=O)Nc1ccc(Cl)cc1Cl | < 4.52

Next, values leading:

Row | pIC50 | SMILES
42 | 5.35 | Cn1c(Cc2nn(C)c(=O)c3ccccc23)nnc1SCC(=O)Nc1ccc(Cl)cc1Cl
43 | 6.72 | Cn1c(Cc2nn(C)c(=O)c3ccccc23)nnc1SCCCCCCCC(=O)Nc1ccc(Cl)cc1Cl
44 | 6.55 | Cn1nc(Cc2nnc(SCCCCCCCC(=O)Nc3ccc(Cl)cc3Cl)[nH]2)c2ccccc2c1=O
45 | 4.83 | Cn1c(Cc2nn(CCC=O)c(=O)c3ccccc23)nnc1SCCCCCCCC(=O)Nc1ccc(Cl)cc1Cl
46 | 4.70 | Cn1c(Cc2nn(CCC=O)c(=O)c3ccccc23)nnc1SCC(=O)Nc1ccc(Cl)cc1Cl
47 | 6.15 | Cn1nc(Cc2nnc(SCCCCCCCC(=O)Nc3ccc(Cl)cc3Cl)n2CCC=O)c2ccccc2c1=O
48 | < 4.52 | Cn1c(Cc2nn(CCCO)c(=O)c3ccccc23)nnc1SCCCCCCCC(=O)Nc1ccc(Cl)cc1Cl
49 | 7.30 | Cn1c(Cc2nn(C)c(=O)c3ccccc23)nnc1SCCCCCCCC(=O)Nc1ccc(C(=O)c2ccccc2)cc1
50 | 4.70 | Cn1c(Cc2n[nH]c(=O)c3ccccc23)nnc1SCCCCCCCC(=O)Nc1ccc(Cl)cc1Cl
51 | 5.38 | Cn1nc(Cc2nnc(SCC(=O)Nc3ccc(Cl)cc3Cl)n2CCC=O)c2ccccc2c1=O
52 | 5.02 | Cn1nc(Cc2nnc(SCCCCCCCC(=O)Nc3ccc(Cl)cc3Cl)n2CCC(=O)O)c2ccccc2c1=O

From ChEMBL document CHEMBL4819118, “Rational modification, synthesis and biological evaluation of N-substituted phthalazinone derivatives designed to target interleukine-15 protein” (Bioorg Med Chem, 2021)
